Data: ChEMBL document CHEMBL1153798, “Substituted tetrahydroquinolines as potent allosteric inhibitors of reverse transcriptase and its key mutants” (Bioorg Med Chem Lett, 2009)
Blank lines part the entries; values can stand above or below the compound they belong to.

What was measured:
[1] = system: Human immunodeficiency virus 1; test: Antiviral activity against HIV1 3B infected human MT4 cells assessed as drug level required for 95% inhibition in the presence of 10% fetal bovine serum; type: functional
Outline: (§1)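 Spread assay: MT-4 human T-lymphoid cells in RPMI 1640 with either 10% FBS or 50% NHS; CIC95 taken as the concentration blocking >95% of virus spread. Wild-type virus H9IIIB or R8 as stated per line. Geometric mean of at least two determinations, individual values within 25% of the mean.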

[2] = Protein binding in human plasma; type: ADME, cell-free; settings: read-out: PB
[3] = system: Human immunodeficiency virus 1; test: Antiviral activity against HIV1 3B infected human MT4 cells assessed as drug level required for 95% inhibition in the presence of 50% normal human serum; type: functional; outline: as §1
[4] = Inhibition of HIV1 reverse transcriptase K103 mutant
[5] = system: Human immunodeficiency virus 1; test: Antiviral activity against HIV1 R8 infected human MT4 cells assessed as drug level required for 95% inhibition in the presence of 50% normal human serum; type: functional; outline: as §1
[6] = system: Human immunodeficiency virus 1; test: Antiviral activity against HIV1 R8 infected human MT4 cells assessed as drug level required for 95% inhibition in the presence of 10% fetal bovine serum; type: functional; outline: as §1

- fraction unbound [2]: 0.01
Compound: Cc1ccc2c(c1)CCCN2C(=O)SCC(=O)Nc1ccc(S(N)(=O)=O)cc1Cl
- ID95 [1]: 78 nM
- ID95 [3]: 396 nM

Compound: NS(=O)(=O)c1ccc(NC(=O)CSC(=O)N2CCCc3cc(Cl)ccc32)c(Cl)c1
- ID95 [1]: 141 nM
- ID95 [3]: 1250 nM

Compound: NS(=O)(=O)c1ccc(NC(=O)COC(=O)N2CCCc3cc(Cl)cc(Cl)c32)c(Cl)c1
- Activity [1]: 187 nM
- IC50 [4]: 21 nM
- Activity [3]: 2500 nM

Compound: NS(=O)(=O)c1ccc(NC(=O)C2CC2C(=O)N2CCCc3cc(Cl)cc(Cl)c32)c(Cl)c1 (single isomer, unassigned; 17)
- Activity [1]: 922 nM
- IC50 [4]: 430 nM
- Activity [3]: 922 nM

Compound: O=C(CSC(=O)N1CCCc2cc(Cl)cc(Cl)c21)Nc1ccc(C(=O)NCc2ccccc2)cc1Cl
- Activity [5]: 307 nM
- Activity [6]: 63 nM

Compound: NS(=O)(=O)c1ccc(NC(=O)CNC(=O)N2CCCc3cc(Cl)cc(Cl)c32)c(Cl)c1
- Activity [1]: 562 nM
- Activity [3]: >10000 nM

Compound: NCCCNC(=O)c1ccc(NC(=O)CSC(=O)N2CCCc3cc(Cl)cc(Cl)c32)c(Cl)c1
- Activity [5]: 34 nM
- Activity [6]: 97 nM

Compound: N#Cc1ccc(NC(=O)CSC(=O)N2CCCc3cc(Cl)cc(Cl)c32)c(Cl)c1
- IC50 [4]: 14 nM
- ID95 [3]: 1250 nM
